# Experimental data from different studies.
# Protocols differ between the studies behind these lines.
# Target: High affinity nerve growth factor receptor (NTRK1, Homo sapiens, UniProt P04629)
# Mode: inhibitor
Structure (SMILES),test,setting,inhibition [%]
O=C(Nc1cccc(C(=O)Nc2ccc3[nH]ncc3c2)c1)Nc1ccccc1C(F)(F)F,"enzyme activity, FRET",1 µM,51.3
CNCc1ccc(-c2cc(-c3nc(-c4ccc(S(=O)(=O)C(C)C)cc4)cnc3N)on2)cc1,enzyme activity,0.4 µM,13
Cc1ccc(Nc2nccc(N(C)c3ccc4c(C)n(C)nc4c3)n2)cc1S(N)(=O)=O,enzyme activity,10 µM,79
O=C(Nc1ccc(C(F)(F)F)cc1)Nc1cccc(C(=O)Nc2ccc3[nH]nc(-c4ccccc4)c3c2)c1,"enzyme activity, FRET",1 µM,17
CNC(=O)c1cc(Oc2ccc(NC(=O)Nc3ccc(Cl)c(C(F)(F)F)c3)cc2)ccn1,enzyme activity,0.3 µM,36
CN(C)C1CCN(CC#Cc2nn(C3CCCC3)c3nc(NCc4ccccc4)ncc23)C1 (stereo not shown),"enzyme activity, FRET",0.1 µM,6
COc1cc2ncnc(Nc3ccc(Oc4ccccc4)cc3C)c2cc1OC,enzyme activity,1 µM,9
CCN(CC)CCNC(=O)c1c(C)[nH]c(/C=C2\C(=O)Nc3ccc(F)cc32)c1C,enzyme activity,10 µM,99
C=CC(=O)Nc1cc(Nc2nccc(Nc3cc(Cl)c(F)cc3C(C)(C)O)n2)c(OC)cc1N1CC[C@@H](N(C)C)C1,enzyme activity,1 µM,51
O=C(Nc1ccc(Cl)cc1)Nc1cccc(C(=O)Nc2ccc3[nH]ncc3c2)c1,"enzyme activity, FRET",1 µM,55.3
CSc1nc(C)c(-c2ccnc(Nc3ccc(N4CCOCC4)cc3)c2)[nH]1,cell-free assay,10 µM,10.1
O=C(Nc1ccc(C(F)(F)F)cc1)Nc1cccc(C(=O)Nc2ccc3[nH]ncc3c2)c1,"enzyme activity, FRET",1 µM,74
CCCS(=O)(=O)Nc1ccc(F)c(C(=O)c2c[nH]c3ncc(-c4ccc(Cl)cc4)cc23)c1F,enzyme activity,1 µM,< 10
